Laboratory results reported in ChEMBL document CHEMBL1152488, “Synthesis and evaluation of pyrido[1,2-a]pyrimidines as inhibitors of nitric oxide synthases” (Eur J Med Chem, 2009).

Tests used:
[1] = molecular target: T1, Nitric oxide synthase, inducible (Mus musculus) (UniProt P29477); test: Inhibition of mouse iNOS expressed in insect Sf9 cells assessed as residual activity at 100 uM by Griess assay relative to control
T1 sequence (whole entry): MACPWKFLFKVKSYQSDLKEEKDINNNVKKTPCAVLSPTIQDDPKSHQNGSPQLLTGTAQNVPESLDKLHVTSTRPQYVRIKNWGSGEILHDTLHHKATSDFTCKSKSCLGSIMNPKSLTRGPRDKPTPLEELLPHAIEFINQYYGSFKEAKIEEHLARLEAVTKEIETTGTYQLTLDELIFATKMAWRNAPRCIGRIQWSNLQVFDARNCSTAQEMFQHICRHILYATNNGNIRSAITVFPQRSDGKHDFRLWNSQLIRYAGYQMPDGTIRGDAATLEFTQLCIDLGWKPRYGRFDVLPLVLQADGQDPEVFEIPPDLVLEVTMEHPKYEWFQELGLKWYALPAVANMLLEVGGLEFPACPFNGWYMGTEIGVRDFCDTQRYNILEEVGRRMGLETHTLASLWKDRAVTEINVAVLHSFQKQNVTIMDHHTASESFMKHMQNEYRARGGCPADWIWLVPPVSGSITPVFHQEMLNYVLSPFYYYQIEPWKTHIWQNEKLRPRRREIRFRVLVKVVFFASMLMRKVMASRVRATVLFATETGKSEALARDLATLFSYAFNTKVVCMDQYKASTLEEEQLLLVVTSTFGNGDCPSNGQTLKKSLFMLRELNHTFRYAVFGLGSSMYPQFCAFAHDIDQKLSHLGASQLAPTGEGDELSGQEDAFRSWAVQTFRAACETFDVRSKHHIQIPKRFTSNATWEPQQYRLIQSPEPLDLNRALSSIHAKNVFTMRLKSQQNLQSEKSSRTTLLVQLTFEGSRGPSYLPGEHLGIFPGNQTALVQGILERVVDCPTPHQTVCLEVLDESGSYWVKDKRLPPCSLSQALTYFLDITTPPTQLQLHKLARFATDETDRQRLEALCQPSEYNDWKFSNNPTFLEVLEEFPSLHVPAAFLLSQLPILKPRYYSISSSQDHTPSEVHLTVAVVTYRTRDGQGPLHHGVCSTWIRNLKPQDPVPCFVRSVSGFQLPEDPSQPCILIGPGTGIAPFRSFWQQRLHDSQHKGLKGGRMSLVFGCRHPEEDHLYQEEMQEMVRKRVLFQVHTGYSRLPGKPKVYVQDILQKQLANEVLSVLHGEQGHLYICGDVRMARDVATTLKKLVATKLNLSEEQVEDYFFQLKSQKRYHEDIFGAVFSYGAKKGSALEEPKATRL
In short: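 Murine iNOS produced in Sf9 insect cells. Buffer: 50 mM triethanolamine pH 7.5, 1 mM CHAPS, 10 mM 2-mercaptoethanol, 0.5 mM EDTA. Additions: 1 mM Mg2+, 5 µM FAD, 5 µM FMN, 0.5 mM NADPH, 10 µM H4B, 10 µg/ml CaM, 1 mM L-arginine. Compound at 100 µM final, 37 °C for 20 min. NADPH removed with LDH/pyruvate, then Griess read at 543 nm. Values are % of 1% DMSO control, 5 experiments.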

[2] = molecular target: T2, Nitric oxide synthase 3 (Bos taurus) (UniProt P29473); test: Inhibition of bovine eNOS expressed in insect Sf9 cells assessed as residual activity at 100 uM by Griess assay relative to control
T2 sequence (whole entry): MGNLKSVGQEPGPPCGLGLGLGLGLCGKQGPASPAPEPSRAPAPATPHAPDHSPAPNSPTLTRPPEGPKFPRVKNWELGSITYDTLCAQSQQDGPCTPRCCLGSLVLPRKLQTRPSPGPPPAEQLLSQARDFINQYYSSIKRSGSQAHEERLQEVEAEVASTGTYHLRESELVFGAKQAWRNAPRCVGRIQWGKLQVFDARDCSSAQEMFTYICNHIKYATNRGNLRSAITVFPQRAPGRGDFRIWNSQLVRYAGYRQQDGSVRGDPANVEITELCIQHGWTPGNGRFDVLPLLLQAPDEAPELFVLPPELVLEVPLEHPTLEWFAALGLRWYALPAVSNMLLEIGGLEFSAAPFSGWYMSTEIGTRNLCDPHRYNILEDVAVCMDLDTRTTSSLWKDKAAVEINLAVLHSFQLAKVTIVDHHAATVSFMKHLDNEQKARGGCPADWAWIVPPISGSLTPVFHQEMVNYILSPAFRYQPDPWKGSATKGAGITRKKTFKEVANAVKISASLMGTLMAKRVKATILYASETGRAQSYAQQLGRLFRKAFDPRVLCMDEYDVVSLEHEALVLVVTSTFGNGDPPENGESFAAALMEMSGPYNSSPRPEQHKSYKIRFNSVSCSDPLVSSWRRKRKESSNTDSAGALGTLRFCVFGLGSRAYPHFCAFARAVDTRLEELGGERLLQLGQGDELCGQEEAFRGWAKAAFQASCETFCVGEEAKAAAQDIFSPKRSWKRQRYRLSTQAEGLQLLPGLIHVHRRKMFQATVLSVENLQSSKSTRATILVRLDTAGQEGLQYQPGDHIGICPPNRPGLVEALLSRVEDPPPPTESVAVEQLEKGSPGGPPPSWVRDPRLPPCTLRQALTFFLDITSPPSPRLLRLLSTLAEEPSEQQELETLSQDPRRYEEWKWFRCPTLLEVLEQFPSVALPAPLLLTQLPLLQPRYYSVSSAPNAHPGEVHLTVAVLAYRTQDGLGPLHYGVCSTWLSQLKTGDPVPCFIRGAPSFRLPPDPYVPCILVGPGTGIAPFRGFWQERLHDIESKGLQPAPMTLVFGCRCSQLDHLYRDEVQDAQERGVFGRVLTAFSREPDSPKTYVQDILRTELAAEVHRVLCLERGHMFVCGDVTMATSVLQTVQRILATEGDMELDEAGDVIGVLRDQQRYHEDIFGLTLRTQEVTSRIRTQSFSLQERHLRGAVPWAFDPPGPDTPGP
In short: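 Bovine eNOS from Sf9 cells. Reaction: triethanolamine buffer pH 7.5, 0.5 mM Ca2+, 10 µg/ml CaM, 10 µM H4B, FAD, FMN, 0.5 mM NADPH, 1 mM L-arginine, with 100 µM compound, 20 min at 37 °C. After NADPH removal by LDH/pyruvate, nitrite measured by Griess at 543 nm. Expressed as % residual activity versus 1% DMSO control, 5 experiments.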

[3] = molecular target: T1, Nitric oxide synthase, inducible (Mus musculus); test: Inhibition of mouse recombinant iNOS expressed in Escherichia coli assessed as NADPH consumption at 100 uM after 2 mins by spectrophotometry
In short: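 Murine iNOS from E. coli (15–50 nM final) in 50 mM Hepes pH 7.4 with 5 mM DTT, 100 µM CaCl2, 200 µM NADPH, 10 µM H4B, 100 µM L-arginine and 100 µM compound. Cofactors and compound preincubated 2 min at 37 °C, enzyme added, and A340 followed for 3 min (ε 6.2 mM-1 cm-1). Given as % of 1% DMSO control NADPH oxidase rate.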

| SMILES | Activity [1] | Activity [2] | Remaining NADPH oxidation rate (% of DMSO control) [3] |
| --- | --- | --- | --- |
| CCSC(=N)N | 2% | 27% | – |
| CC(=N)NCc1cccc(CN)c1 | 3% | 107% | – |
| COc1ccc(C(=O)C2CN=C3C=CC=C(C)N3C2)cc1OC.[O-][Cl+3]([O-])([O-])O (configuration not stated) | 95% | 90% | 92% |
| COc1ccc2cc(C(=O)C3CN=C4C=C(C)C=CN4C3)ccc2c1 (configuration not stated) | 72% | 80% | – |
| CCCNC(=N)NCCC[C@H](N)C(=O)O | 88% | 93% | – |
| CC1=CC2=NCC(C(=O)c3ccc(-c4ccc(C#N)cc4)cc3)CN2C=C1.Cl (configuration not stated) | – | – | 40% |
| CC1=CC=CC2=NCC(C(=O)c3ccc(F)cc3)CN12.[O-][Cl+3]([O-])([O-])O (configuration not stated) | 83% | 41% | 87% |
| CC1=CC2=NCC(C(=O)c3ccc(-c4ccc(Br)cc4)cc3)CN2C(C)=C1 (configuration not stated) | – | – | 72% |
| O=C(c1ccc(Br)cc1)C1CN=C2C=CC=CN2C1 (configuration not stated) | 92% | 86% | – |
| CC1=CC2=NCC(C(=O)c3ccc(-c4ccccc4)cc3)CN2C=C1 (configuration not stated) | 40% | 17% | – |
| CC1=CC2=NCC(C(=O)c3ccccc3)CN2C=C1 (configuration not stated) | 16% | 40% | – |
| COc1ccc(C(=O)C2CN=C3C=C(C)C=CN3C2)cc1F.[O-][Cl+3]([O-])([O-])O (configuration not stated) | – | – | 73% |
| CC1=CC2=NCC(C(=O)c3ccc(OCc4ccc(Br)cc4)cc3)CN2C=C1.Cl (configuration not stated) | – | – | 100% |
| CC1=CC2=NCC(C(=O)c3ccc(OCc4ccc(Cl)cc4)cc3)CN2C=C1.[O-][Cl+3]([O-])([O-])O (configuration not stated) | – | – | 64% |
| CC1=CC2=NCC(C(=O)c3ccc(Br)cc3)CN2C=C1 (configuration not stated) | 33% | 72% | – |
| CC1=CC=CC2=NCC(C(=O)c3ccc4ccccc4c3)CN12 (configuration not stated) | 75% | 75% | – |
| CC1=CC2=NCC(C(=O)c3ccc4ccccc4c3)CN2C=C1 (configuration not stated) | 28% | 50% | – |
| O=C(c1ccc(Cl)c(Cl)c1)C1CN=C2C=CC=CN2C1.[O-][Cl+3]([O-])([O-])O (configuration not stated) | 95% | 83% | 100% |
| CC1=CC=CC2=NCC(C(=O)c3ccc(C)cc3)CN12.[O-][Cl+3]([O-])([O-])O (configuration not stated) | 99% | 101% | 94% |
| O=C(c1ccc2ccccc2c1)C1CN=C2C=CC=CN2C1 (configuration not stated) | 97% | 80% | – |
| CC1=CC2=NCC(C(=O)c3ccc(F)cc3)CN2C=C1 (configuration not stated) | 78% | 37% | – |
| CC1=CC2=NCC(C(=O)c3ccc(-c4ccc(Br)cc4)cc3)CN2C=C1.[O-][Cl+3]([O-])([O-])O (configuration not stated) | – | – | 64% |
| CC1=CC2=NCC(C(=O)c3ccc(Cl)cc3)CN2C=C1 (configuration not stated) | 28% | 20% | – |
| CC1=CC2=NCC(C(=O)c3ccc4cc(C)ccc4c3)CN2C(C)=C1.[O-][Cl+3]([O-])([O-])O (configuration not stated) | – | – | 72% |
| CC1=CC=CC2=NCC(C(=O)c3ccc(Br)cc3)CN12 (configuration not stated) | 9% | 93% | – |
| COc1ccc(-c2ccc(C(=O)C3CN=C4C=C(C)C=CN4C3)cc2)cc1.Cl (configuration not stated) | – | – | 40% |
| CC1=CC2=NCC(C(=O)c3ccc(OCc4ccc(C#N)cc4)cc3)CN2C=C1.[O-][Cl+3]([O-])([O-])O (configuration not stated) | – | – | 77% |
| CC1=CC2=NCC(C(=O)c3ccc4cc(C)ccc4c3)CN2C=C1.[O-][Cl+3]([O-])([O-])O (configuration not stated) | 90% | 49% | 70% |
